As a reminder, the inhibition is the relative decrease from the control value, in per cent.

The nature of assay [1]: inhibitors of TNFa-induced NFkB p65 translocation, primary screen, imaging, HUVEC, MLSMR starter and 10KST1 sets (AID 438;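 active = inhibition above 20% together with a positive visual image hit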;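 also: compound added about 3h40 before a 20 min TNFalpha stimulation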;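 as to inhibition: signal is the nuclear over cytoplasmic p65 intensity ratio per well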). To be noted: HUVEC TNFa-induced p65 nuclear translocation; cell count: measured here: nuclei count (cytotoxicity indicator), at 2.08 µM; inhibition: at 2 µM, stronger effect = higher value, 0% TNFa-plus-vehicle, 100% no-TNFa wells.
A short description of assay [2]: inhibitors of mutant huntingtin aggregation, primary screen, imaging, exon1htt(103Q)mCFP cells, high-content imaging (AID 483;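 active = visual image review flags a hit and inhibition of aggregation exceeds 20%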;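 also: compound exposure lasted 3 days before fixation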;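 as to nuclei count: percent of the per-plate median nuclei count of sample wells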). To be noted: exon1htt(103Q)mCFP cell line, aggregate imaging, at 2 µM; inhibition of aggregation: stronger effect = higher value; nuclei count: measured here: cell count, toxicity.
Assay [3] in a line: inhibitors of E-selectin induction by TNFa, primary screen, imaging, HUVEC, immunofluorescence, MLSMR starter and 10KST1 sets (AID 487;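 active = visually confirmed hit in the image check and inhibition above 20%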;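 as to inhibition: signal is fraction of cell area covered by stained E-selectin grains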;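 as to nuclei count: 100% = median nuclei count of all wells on the same plate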). The conditions noted are these: HUVEC TNFalpha-induced E-selectin immunofluorescence imaging, at 2 µM; inhibition: stronger effect = higher value; nuclei count: measured here: cell number, toxicity.
Assay [4] deals with Voltage-gated potassium channel subunit beta-2 (Rattus norvegicus) (UniProt P62483). The assay is described as follows: KvBeta enzyme negative modulators, primary screen, biochemical, NADPH fluorescence (AID 622).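 Also: slope of raw intensity against log time taken from 70 to 1610 s.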 The conditions noted are these: recombinant KvBeta, 4-cyanobenzaldehyde reduction, at 10 µM, stronger effect = higher value.
Chain of Voltage-gated potassium channel subunit beta-2 (Rattus norvegicus) (P62483 whole entry, looked up): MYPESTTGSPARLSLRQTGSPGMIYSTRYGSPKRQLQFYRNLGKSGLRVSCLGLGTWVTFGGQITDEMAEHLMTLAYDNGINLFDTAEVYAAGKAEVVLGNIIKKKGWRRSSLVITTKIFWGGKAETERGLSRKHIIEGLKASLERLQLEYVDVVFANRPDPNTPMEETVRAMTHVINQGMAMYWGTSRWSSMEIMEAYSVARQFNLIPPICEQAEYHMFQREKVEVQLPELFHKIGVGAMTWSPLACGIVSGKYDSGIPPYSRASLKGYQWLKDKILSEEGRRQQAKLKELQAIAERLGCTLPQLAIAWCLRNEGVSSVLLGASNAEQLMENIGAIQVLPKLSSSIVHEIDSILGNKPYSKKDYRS
Assay [5] has the same target. The experiment in a line: KvBeta positive modulators, primary screen, biochemical, NADPH fluorescence (AID 623;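 active = NADPH fluorescence slope more negative than the mean of all samples by about 3 SD, 99.7% confidence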;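 also: fluorescence intensity change per second fitted from 20 to 320 s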). To be noted: Recombinant KvBeta, NADPH fluorescence decrease slope, 10 min; at 10 µM; stronger effect = lower value.
Assay [6] deals with Muscarinic acetylcholine receptor M4 (Homo sapiens) (UniProt P08173). The experiment in a line: compounds altering M4/GIRK thallium flux, either direction, primary screen, M4 allosteric agonist project, cell-based, HEK293 M4/GIRK, BTC-AM (AID 625;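 active = fluorescence slope after compound addition differing from the mean of all tested samples at 99.7% confidence, mostly higher but some lower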;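 also: thallium influx through GIRK channels coupled to M4 in HEK293 cells with BTC-AM dye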). To be noted: at 10 µM, actives lie on both sides. The method in brief: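 Material: HEK293 cells with M4 receptor and GIRK channels; Times: cells overnight at 37 °C, BTC-AM loading 1 h, reads 2 min total; Technique: kinetic BTC-AM fluorescence sampled at 1 Hz, 10 s pre-addition baseline; Read-out basis: slope over 15–24 s of trace normalized to starting intensity; Controls: carbachol positive, DMSO negative.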
Chain of Muscarinic acetylcholine receptor M4 (Homo sapiens) (P08173 whole entry, looked up): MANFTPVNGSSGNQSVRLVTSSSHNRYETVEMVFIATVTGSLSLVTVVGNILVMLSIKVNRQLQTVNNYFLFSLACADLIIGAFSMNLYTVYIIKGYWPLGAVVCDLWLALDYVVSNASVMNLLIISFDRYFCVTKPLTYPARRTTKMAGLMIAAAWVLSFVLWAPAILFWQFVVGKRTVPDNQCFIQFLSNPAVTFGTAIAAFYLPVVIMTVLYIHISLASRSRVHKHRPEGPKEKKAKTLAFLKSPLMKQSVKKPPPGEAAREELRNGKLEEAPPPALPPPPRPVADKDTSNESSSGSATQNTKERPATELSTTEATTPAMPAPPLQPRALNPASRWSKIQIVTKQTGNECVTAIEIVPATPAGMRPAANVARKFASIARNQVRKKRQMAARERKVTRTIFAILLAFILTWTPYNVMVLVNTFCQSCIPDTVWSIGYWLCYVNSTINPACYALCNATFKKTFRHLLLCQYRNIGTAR

A short description of assay [7]: inhibitors of Sendai virus-induced IRF3 signaling, primary screen, TLR/RLR signaling modifier project, cell-based, Sendai virus stimulus, luciferase, 10K MLSCN set (AID 602276;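 active = inhibition at or above 50% at 10 µM; inactive = inhibition below 50%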;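 also: firefly luciferase from ISG56 promoter only with Renilla not read in this screen; 0% = Sendai virus plus DMSO and 100% = medium plus DMSO without virus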). The conditions noted are these: HEK293 RL24 IRF3 luciferase reporter, at 10 µM, stronger effect = higher value. For orientation: A reporter such as luciferase makes a cellular process visible.
Assay [8] in a line: inhibitors of poly I:C-induced TLR3 signaling, primary screen, cell-based, poly I:C stimulus, luciferase, 10K MLSCN set (AID 602277;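 active = inhibition of the reporter signal at or above 50%; inactive = inhibition below 50%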). The conditions noted are these: HEK293-TLR3 RL24 IRF3 luciferase reporter, at 10 µM, stronger effect = higher value.

SMILES strings stand for the structures. Calls of active or inactive are those of the source.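 The calls were made as follows, unless noted: active = fluorescence slope higher than the sample average by over 3 SD (cut at about -0.22 in these data, passing the limit was not always enough); inactive = the rest.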

`CC1c2nc3ccccc3n2C(CC(=O)NCc2ccccn2)C(=O)N1Cc1ccccc1` (centres undefined): the cell count in assay [1] is 678. Further, the inhibition is -3.4% (inactive) in assay [1], -115% (inactive) in assay [3], 15% (inactive) in assay [7] and 22.6% (inactive) in assay [8]. Moreover, in assay [2], the inhibition of aggregation was -12.5% (inactive). Also, the nuclei count in assay [2] and in assay [3] was 119% each time. Also, the fluorescence slope is -0.505 (inactive) in assay [4] and 0.0053 (inactive) in assay [6]. Further, the NADPH fluorescence slope in assay [5] was -1.2e-05 (inactive).

Turning to `O=C(CSc1nnc(Cn2cnc3ccccc32)o1)c1ccccc1`, the cell count in assay [1] turned out to be 672. Also, the inhibition in assay [1] was 3% (inactive); in assay [3], 82.5% (inactive); in assay [7] it was 7.52% (inactive); in assay [8], -3.02% (inactive). The inhibition of aggregation in assay [2] is -1.5% (inactive). Moreover, the nuclei count stood at 92.9% in assay [2] and 52% in assay [3]. Further, the fluorescence slope in assay [4] was -0.464 (inactive); in assay [6] it was 0.00662 (inactive). Moreover, the NADPH fluorescence slope in assay [5] is -3.7e-05 (inactive).

For the molecule `CNC(=O)CC(C(=O)O)c1ccc(OCC(C)C)cc1` (centres undefined), the cell count in assay [1] came out at 611. Moreover, the inhibition in assay [1] was -1.5% (inactive); in assay [3] it was 13.6% (inactive); in assay [7], 9.55% (inactive); in assay [8] it was 16.9% (inactive). Moreover, the inhibition of aggregation in assay [2] was -15.2% (inactive). In addition, the nuclei count in assay [2] turned out to be 114%; in assay [3], 103%. In addition, the fluorescence slope was -0.562 (inactive) in assay [4] and 0.00333 (inactive) in assay [6]. The NADPH fluorescence slope in assay [5] is -8.4e-05 (inactive).

For the molecule `COc1ccc(Cc2nc3ccc(S(N)(=O)=O)cc3[nH]2)cc1OC`, the cell count in assay [1] stood at 423. In addition, the inhibition in assay [1] was -22.9% (inactive); in assay [3] it was 75.1% (active); in assay [7], 9.58% (inactive); in assay [8] it was 8.25% (inactive). The inhibition of aggregation in assay [2] is 18.8% (inactive). Moreover, the nuclei count in assay [2] is 58.6%; in assay [3], 59.2%. The fluorescence slope in assay [4] is -0.553 (inactive); in assay [6] it was 0.00712 (inactive). Further, the NADPH fluorescence slope in assay [5] was -2.6e-05 (inactive).

`CC1(c2ccc(OC(F)F)cc2)NC(=O)N(CC(=O)Nc2ccc3c(c2)OCO3)C1=O` (centres undefined): the cell count in assay [1] came to 404. The inhibition in assay [1] was -6.6% (inactive); in assay [3], -7.1% (inactive); in assay [7], -3.26% (inactive); in assay [8], 2.25% (inactive). In addition, the inhibition of aggregation in assay [2] was -11.2% (inactive). Besides, the nuclei count amounted to 109% in assay [2] and 107% in assay [3]. Moreover, the fluorescence slope in assay [4] is -0.576 (inactive); in assay [6], 0.00647 (inactive). The NADPH fluorescence slope in assay [5] is -6.3e-05 (inactive).

On to `CCOC(=O)c1ccccc1NC(=O)CSc1nc2c(c(=O)n(C)c(=O)n2C)n1C`, for which, in assay [1], the cell count was 718. For the same molecule, the inhibition in assay [1] is -6.2% (inactive); in assay [3], 12.3% (inactive); in assay [7], 18.4% (inactive); in assay [8], 25% (inactive). In addition, the inhibition of aggregation in assay [2] is -10.4% (inactive). For the same molecule, the results for the nuclei count in assay [2] and in assay [3] were 107% and 102%, respectively. Also, the fluorescence slope was -0.444 (inactive) in assay [4] and 0.00588 (inactive) in assay [6]. The NADPH fluorescence slope in assay [5] is 3e-05 (inactive).

Take `COc1ccc(OC)c(NC(=O)Cc2coc3ccc(C)cc23)c1`: the cell count in assay [1] came out at 451. Besides, the inhibition was 3.5% (inactive) in assay [1], 46.7% (inactive) in assay [3], 13.3% (inactive) in assay [7] and 16.6% (inactive) in assay [8]. Moreover, the inhibition of aggregation in assay [2] was 3.9% (inactive). Moreover, the nuclei count in assay [2] was found to be 97.1%; in assay [3], 90.5%. The fluorescence slope in assay [4] was -0.468 (inactive); in assay [6], 0.0049 (inactive). Further, the NADPH fluorescence slope in assay [5] is -3.1e-05 (inactive).

Regarding `COc1ccc(-c2noc(CN3C(=O)c4ccccc4C3=O)n2)cc1`, the cell count in assay [1] came to 551. In addition, the inhibition in assay [1] is 8.9% (inactive); in assay [3] it was -19.9% (inactive); in assay [7] it was 0.341% (inactive); in assay [8], -2.38% (inactive). In assay [2], the inhibition of aggregation is 4.4% (inactive). Besides, the figures for the nuclei count in assay [2] and in assay [3] were 90.5% and 108%, respectively. Besides, the fluorescence slope in assay [4] was -0.551 (inactive); in assay [6], 0.00296 (inactive). In assay [5], the NADPH fluorescence slope is -4.8e-05 (inactive).

On to `N#C/C(C(=O)N1CCOCC1)=C1/SC=C(c2ccccc2)N1c1ccccc1`, for which, in assay [1], the cell count worked out at 327. Besides, the inhibition in assay [1] was -5.5% (inactive); in assay [3], -118% (inactive); in assay [7], 12.4% (inactive); in assay [8] it was 26.4% (inactive). The inhibition of aggregation in assay [2] was 13.8% (inactive). The figures for the nuclei count in assay [2] and in assay [3] were 96.2% and 118%, respectively. Also, the figures for the fluorescence slope in assay [4] and in assay [6] were -0.277 (inactive) and 0.00553 (inactive), respectively. The NADPH fluorescence slope in assay [5] was -3e-05 (inactive).

Turning to `COc1ccc(N2CCN(C(c3cccc(OC)c3OC)c3nnnn3C3CCCC3)CC2)cc1` (centres undefined), the cell count in assay [1] is 709. The inhibition in assay [1] is 20% (inactive); in assay [3] it was 36.9% (inactive); in assay [7], -1.29% (inactive); in assay [8] it was 21.9% (inactive). The inhibition of aggregation in assay [2] is -7.2% (inactive). For the same molecule, the nuclei count worked out at 96.3% in assay [2] and 76.2% in assay [3]. Also, the fluorescence slope is -0.508 (inactive) in assay [4] and 0.00439 (inactive) in assay [6]. The NADPH fluorescence slope in assay [5] is 9.8e-05 (inactive).

In the case of `CCOC(=O)CSC1=Nc2ccccc2C2=NC(CC(=O)NCc3ccc(OC)cc3)C(=O)N12` (centres undefined), the cell count in assay [1] worked out at 463. Besides, the inhibition in assay [1] was -13.6% (inactive); in assay [3], -23.1% (inactive); in assay [7], 10.6% (inactive); in assay [8], 20.5% (inactive). Also, in assay [2], the inhibition of aggregation is -2.2% (inactive). The nuclei count came to 64.2% in assay [2] and 91.7% in assay [3]. For the same molecule, the fluorescence slope in assay [4] was -0.476 (inactive); in assay [6], 0.00508 (inactive). Further, the NADPH fluorescence slope in assay [5] was -8e-06 (inactive).

For the molecule `Cc1ccc(O)c(NC(=O)COc2cc(C)ccc2C)c1`, the cell count in assay [1] was found to be 431. Further, the inhibition is 11.4% (inactive) in assay [1], -71.5% (inactive) in assay [3], -3.99% (inactive) in assay [7] and -13.6% (inactive) in assay [8]. Besides, in assay [2], the inhibition of aggregation was 3% (inactive). Further, the nuclei count in assay [2] came to 106%; in assay [3], 115%. The fluorescence slope in assay [4] is -0.473 (inactive); in assay [6] it was 0.00732 (inactive). The NADPH fluorescence slope in assay [5] is 4.1e-05 (inactive).

With `CCCCn1c(SCC(=O)c2ccc3c(c2)OCCO3)nnc1-c1ccco1`, the cell count in assay [1] was 528. Also, the inhibition is -12.7% (inactive) in assay [1], 15.4% (inactive) in assay [3], 6.03% (inactive) in assay [7] and 12.4% (inactive) in assay [8]. Besides, the inhibition of aggregation in assay [2] is -5.2% (inactive). For the same molecule, the figures for the nuclei count in assay [2] and in assay [3] were 108% and 110%, respectively. The fluorescence slope in assay [4] was -0.483 (inactive); in assay [6], 0.00599 (inactive). The NADPH fluorescence slope in assay [5] is 0.00011 (inactive).

As to `Cc1ccccc1CNS(=O)(=O)c1ccc2c(c1)OCCO2`, the cell count in assay [1] was 450. Moreover, the inhibition is 3.6% (inactive) in assay [1], -11.6% (inactive) in assay [3], 7.7% (inactive) in assay [7] and 11.3% (inactive) in assay [8]. In addition, the inhibition of aggregation in assay [2] was 2.1% (inactive). Also, the nuclei count stood at 108% in assay [2] and 96.6% in assay [3]. Also, the figures for the fluorescence slope in assay [4] and in assay [6] were -0.558 (inactive) and 0.00348 (inactive), respectively. The NADPH fluorescence slope in assay [5] is -1.9e-05 (inactive).
